Reference: ChEMBL document CHEMBL1151747, “Orally bioavailable isothioureas block function of the chemokine receptor CXCR4 in vitro and in vivo” (J Med Chem, 2008)

Assays:
[1] = test system: Blood; assay: Inhibition of CXCL12-induced actin polymerization in human whole blood; type: functional, tissue-based
Outline: (§1)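 EDTA whole blood (100 µL) is preincubated with inhibitor diluted in PBS for 10 min at room temperature. CXCL12 (100 nM final) is added for 25 s at ambient temperature. […] Neutrophil F-actin is read by flow cytometry.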

[2] = Fraction unbound in human serum; type: ADME, cell-free
[3] = molecular target: T1, C-X-C chemokine receptor type 2 (Homo sapiens, UniProt P25025); assay: Inhibition of CXCR2
T1 sequence (P25025 whole entry): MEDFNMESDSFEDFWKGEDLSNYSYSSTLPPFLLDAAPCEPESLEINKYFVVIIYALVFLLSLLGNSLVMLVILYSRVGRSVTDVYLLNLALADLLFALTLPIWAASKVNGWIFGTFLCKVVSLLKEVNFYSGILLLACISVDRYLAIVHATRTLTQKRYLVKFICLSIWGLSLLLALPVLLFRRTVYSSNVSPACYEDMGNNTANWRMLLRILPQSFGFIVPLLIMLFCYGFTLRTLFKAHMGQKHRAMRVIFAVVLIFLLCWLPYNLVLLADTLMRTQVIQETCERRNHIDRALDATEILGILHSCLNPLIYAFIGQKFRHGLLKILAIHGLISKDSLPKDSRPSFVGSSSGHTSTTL

[4] = molecular target: T2, C-C chemokine receptor type 4 (Homo sapiens, UniProt P51679); assay: Inhibition of CCR4
T2 sequence (P51679 whole entry): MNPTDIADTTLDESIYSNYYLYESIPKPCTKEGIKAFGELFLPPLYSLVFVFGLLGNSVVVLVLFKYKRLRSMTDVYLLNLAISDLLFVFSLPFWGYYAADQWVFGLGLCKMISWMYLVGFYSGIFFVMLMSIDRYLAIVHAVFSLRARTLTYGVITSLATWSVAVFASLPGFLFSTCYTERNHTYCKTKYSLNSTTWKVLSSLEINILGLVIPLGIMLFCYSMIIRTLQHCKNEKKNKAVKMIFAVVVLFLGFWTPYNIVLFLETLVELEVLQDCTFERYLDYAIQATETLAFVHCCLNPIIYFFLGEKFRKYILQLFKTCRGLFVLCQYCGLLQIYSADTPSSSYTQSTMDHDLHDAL

[5] = Solubility in pH 1.0 buffer; type: physicochemical
[6] = test system: Human immunodeficiency virus 1; assay: Antiviral activity against X4-tropic HIV1 3B assessed as inhibition of viral attachment; type: functional, organism-based; details: Human immunodeficiency virus 1, 3B
[7] = molecular target: T3, Cytochrome P450 1A2 (Homo sapiens, UniProt P05177); assay: Inhibition of CYP1A2; type: ADME
T3 sequence (P05177 whole entry): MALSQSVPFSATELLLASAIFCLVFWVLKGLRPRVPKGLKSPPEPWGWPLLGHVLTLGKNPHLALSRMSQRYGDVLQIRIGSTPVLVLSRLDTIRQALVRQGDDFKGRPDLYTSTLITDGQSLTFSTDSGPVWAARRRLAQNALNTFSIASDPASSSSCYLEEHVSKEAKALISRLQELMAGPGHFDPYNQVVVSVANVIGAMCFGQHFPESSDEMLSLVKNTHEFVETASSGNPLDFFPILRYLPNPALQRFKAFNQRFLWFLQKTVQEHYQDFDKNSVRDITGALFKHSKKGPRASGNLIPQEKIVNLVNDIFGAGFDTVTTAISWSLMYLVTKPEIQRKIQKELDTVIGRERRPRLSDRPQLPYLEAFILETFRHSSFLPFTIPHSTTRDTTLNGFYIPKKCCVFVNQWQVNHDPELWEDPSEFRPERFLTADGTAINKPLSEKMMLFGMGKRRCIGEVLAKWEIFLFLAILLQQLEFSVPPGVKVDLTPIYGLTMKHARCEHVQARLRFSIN

[8] = molecular target: T4, C-C chemokine receptor type 9 (Homo sapiens, UniProt P51686); assay: Inhibition of CCR9
T4 sequence (P51686 whole entry): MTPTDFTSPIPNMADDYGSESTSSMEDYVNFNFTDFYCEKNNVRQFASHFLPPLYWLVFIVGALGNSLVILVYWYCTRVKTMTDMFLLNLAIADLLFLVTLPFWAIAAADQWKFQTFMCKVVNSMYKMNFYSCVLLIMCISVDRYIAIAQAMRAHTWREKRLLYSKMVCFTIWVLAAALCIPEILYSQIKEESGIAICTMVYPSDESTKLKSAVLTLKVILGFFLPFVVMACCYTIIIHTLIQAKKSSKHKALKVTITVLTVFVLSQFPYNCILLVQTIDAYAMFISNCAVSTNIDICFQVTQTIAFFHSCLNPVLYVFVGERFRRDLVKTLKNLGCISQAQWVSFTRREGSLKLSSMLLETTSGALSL

[9] = Solubility in pH 6.8 buffer; type: physicochemical
[10] = test system: Blood; assay: Inhibition of CXCL12-induced actin polymerization in rat whole blood; type: functional, tissue-based; outline: as §1
[11] = molecular target: T5, C-X-C chemokine receptor type 4 (Homo sapiens, UniProt P61073); assay: Activity at CXCR4 in human CEM cells assessed as inhibition of CXCL12-induced calcium mobilization; type: functional, cell-based, CCRF-CEM
Outline: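 CEM cells are loaded with 4 µM Fluo-4 for 1 h at 37 °C, washed, then preincubated with antagonist for 2 h. Wells are run in quadruplicate on FLIPR.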

[12] = Fraction unbound in rat serum; type: ADME, cell-free
[13] = Intrinsic clearance in rat liver microsomes; type: ADME, Microsome
Outline: (§2)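 Compound is incubated with human or rat liver microsomes; intrinsic clearance is given in µL min-1 mg-1.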

[14] = molecular target: T5, C-X-C chemokine receptor type 4; assay: Displacement of [125I]CXCL12 from CXCR4 in human CEM cells; type: cell-based, CCRF-CEM
Outline: (§3)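 Scintillation proximity assay. Membranes come from CEM cells (human CXCR4) or IR983F cells (rat CXCR4), prepared by homogenization in 20 mM HEPES, 1 mM EDTA pH 7.4 and stored at -80 °C. Nonspecific binding is defined with 400 nM unlabeled CXCL12. Incubation is 2 h at room temperature with shaking, then scintillation counting.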

[15] = Intrinsic clearance in human liver microsomes; type: ADME, Microsome; outline: as §2
[16] = test system: Rattus norvegicus; assay: Reduction in actin polymerization in Lewis rat blood at 30 mg/kg/day administered through osmotic pump for 5 days relative to control; type: functional; parameters: scale not given: the % may be the effect or the level left
Outline: (§4)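 Lewis rats (n = 3) receive 30 mg/kg·d via osmotic pumps for 5 days. Blood is sampled on day 5 and analyzed ex vivo.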

[17] = Drug level in Lewis rat blood at 30 mg/kg/day administered through osmotic pump for 5 days; type: ADME, organism-based; details: other: administered through osmotic pump, read-out: Drug uptake; outline: as §4
[18] = molecular target: Cytochrome P450 3A4 (Homo sapiens, UniProt P08684); assay: Inhibition of CYP3A4; type: ADME
[19] = molecular target: Cytochrome P450 2C9 (Homo sapiens, UniProt P11712); assay: Inhibition of CYP2C9; type: ADME
[20] = Tmax in Lewis rat at 10 mg/kg, po; type: ADME, organism-based; parameters: dose 10 mg/kg, route oral; details: in vivo
[21] = Partition coefficient, log P of the compound; type: physicochemical; details: octanol/water
[22] = molecular target: T6, C-C chemokine receptor type 7 (Homo sapiens, UniProt P32248); assay: Inhibition of CCR7
T6 sequence (P32248 whole entry): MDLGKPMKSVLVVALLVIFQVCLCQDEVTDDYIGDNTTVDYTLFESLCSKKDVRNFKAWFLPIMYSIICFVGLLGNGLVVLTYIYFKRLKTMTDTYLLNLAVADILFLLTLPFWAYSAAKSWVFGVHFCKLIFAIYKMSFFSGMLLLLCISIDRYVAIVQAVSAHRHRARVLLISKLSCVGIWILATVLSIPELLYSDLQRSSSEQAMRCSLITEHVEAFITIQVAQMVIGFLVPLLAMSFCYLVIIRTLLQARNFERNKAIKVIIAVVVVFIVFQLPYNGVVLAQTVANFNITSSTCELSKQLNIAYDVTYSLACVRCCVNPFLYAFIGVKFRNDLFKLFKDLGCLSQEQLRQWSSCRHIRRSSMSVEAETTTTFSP

[23] = Distribution coefficient, log D of the compound; type: physicochemical; details: octanol/water
[24] = Half life in Lewis rat at 10 mg/kg, po; type: ADME, organism-based; parameters: dose 10 mg/kg, route oral; details: in vivo
[25] = molecular target: C-C chemokine receptor type 5 (Homo sapiens, UniProt P51681); assay: Inhibition of CCR5
[26] = molecular target: Cytochrome P450 2C19 (Homo sapiens, UniProt P33261); assay: Inhibition of CYP2C19; type: ADME
[27] = Oral bioavailability in Lewis rat at 10 mg/kg; type: ADME, organism-based; details: in vivo
[28] = Dissociation constant, pKa of the compound; type: physicochemical
[29] = molecular target: C-X-C chemokine receptor type 4 (Rattus norvegicus, UniProt O08565); assay: Displacement of [125I]CXCL12 from CXCR4 in rat IR983F cells; type: cell-based; outline: as §3
[30] = molecular target: Cytochrome P450 2D6 (Homo sapiens, UniProt P10635); assay: Inhibition of CYP2D6; type: ADME
Cytochrome P450 2D6, sequence (P10635 whole entry): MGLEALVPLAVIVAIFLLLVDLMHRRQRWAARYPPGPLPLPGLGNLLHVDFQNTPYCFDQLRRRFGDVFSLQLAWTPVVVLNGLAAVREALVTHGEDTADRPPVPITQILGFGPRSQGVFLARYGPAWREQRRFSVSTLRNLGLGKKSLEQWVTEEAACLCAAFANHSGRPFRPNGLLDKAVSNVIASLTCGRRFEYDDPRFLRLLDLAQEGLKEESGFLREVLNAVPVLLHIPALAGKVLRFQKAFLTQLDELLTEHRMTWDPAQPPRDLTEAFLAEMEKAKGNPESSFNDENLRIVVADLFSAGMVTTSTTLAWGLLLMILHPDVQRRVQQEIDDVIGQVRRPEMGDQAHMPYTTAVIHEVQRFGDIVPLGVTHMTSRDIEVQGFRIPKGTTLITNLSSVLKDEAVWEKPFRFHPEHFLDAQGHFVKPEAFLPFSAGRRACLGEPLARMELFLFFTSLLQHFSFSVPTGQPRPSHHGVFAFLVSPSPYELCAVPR

T5 sequence (P61073 whole entry): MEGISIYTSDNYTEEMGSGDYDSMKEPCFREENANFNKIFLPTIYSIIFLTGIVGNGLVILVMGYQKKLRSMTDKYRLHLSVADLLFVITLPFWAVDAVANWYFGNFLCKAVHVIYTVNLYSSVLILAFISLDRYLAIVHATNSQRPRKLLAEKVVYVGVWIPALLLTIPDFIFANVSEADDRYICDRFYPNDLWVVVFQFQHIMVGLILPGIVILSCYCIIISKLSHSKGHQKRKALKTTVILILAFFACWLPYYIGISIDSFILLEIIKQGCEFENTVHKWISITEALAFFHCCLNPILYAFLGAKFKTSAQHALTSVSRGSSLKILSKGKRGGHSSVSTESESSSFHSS
Cytochrome P450 2C9, sequence (P11712 whole entry): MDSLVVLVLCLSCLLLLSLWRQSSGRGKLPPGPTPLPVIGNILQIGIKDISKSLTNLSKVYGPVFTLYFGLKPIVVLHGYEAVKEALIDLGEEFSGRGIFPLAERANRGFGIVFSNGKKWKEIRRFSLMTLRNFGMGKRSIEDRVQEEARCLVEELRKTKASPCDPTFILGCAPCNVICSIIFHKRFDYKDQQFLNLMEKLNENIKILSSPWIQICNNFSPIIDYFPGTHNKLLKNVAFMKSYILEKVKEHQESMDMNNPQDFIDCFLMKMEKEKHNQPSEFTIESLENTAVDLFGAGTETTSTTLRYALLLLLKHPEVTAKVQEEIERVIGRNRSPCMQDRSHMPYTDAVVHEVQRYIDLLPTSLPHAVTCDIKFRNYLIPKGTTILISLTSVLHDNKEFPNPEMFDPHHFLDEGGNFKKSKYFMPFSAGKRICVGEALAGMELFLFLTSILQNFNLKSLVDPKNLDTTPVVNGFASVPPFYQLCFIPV
C-X-C chemokine receptor type 4 (Rattus norvegicus, UniProt O08565), sequence (O08565 whole entry): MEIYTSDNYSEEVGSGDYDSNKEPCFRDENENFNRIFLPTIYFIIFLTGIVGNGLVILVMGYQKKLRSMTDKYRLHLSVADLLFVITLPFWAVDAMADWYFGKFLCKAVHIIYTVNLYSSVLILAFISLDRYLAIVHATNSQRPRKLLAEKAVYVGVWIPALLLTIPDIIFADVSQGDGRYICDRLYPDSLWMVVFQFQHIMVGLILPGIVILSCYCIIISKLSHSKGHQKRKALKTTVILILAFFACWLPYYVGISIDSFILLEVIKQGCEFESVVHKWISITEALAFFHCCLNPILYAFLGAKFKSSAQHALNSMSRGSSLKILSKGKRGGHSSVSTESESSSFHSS
Cytochrome P450 3A4, sequence (P08684 whole entry): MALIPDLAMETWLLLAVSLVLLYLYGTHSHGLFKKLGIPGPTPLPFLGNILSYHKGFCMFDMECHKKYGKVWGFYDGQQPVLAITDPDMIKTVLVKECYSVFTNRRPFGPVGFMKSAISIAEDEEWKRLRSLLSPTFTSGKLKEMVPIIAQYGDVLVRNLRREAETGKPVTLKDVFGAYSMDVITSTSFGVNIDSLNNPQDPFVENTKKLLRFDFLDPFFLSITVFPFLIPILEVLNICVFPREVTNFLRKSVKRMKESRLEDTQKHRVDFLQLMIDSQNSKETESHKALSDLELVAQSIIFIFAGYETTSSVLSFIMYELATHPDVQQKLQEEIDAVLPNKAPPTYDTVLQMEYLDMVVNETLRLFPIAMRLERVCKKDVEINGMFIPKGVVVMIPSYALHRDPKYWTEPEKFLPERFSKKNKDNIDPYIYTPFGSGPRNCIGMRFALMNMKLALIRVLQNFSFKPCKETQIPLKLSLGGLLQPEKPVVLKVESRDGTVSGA
Cytochrome P450 2C19, sequence (P33261 whole entry): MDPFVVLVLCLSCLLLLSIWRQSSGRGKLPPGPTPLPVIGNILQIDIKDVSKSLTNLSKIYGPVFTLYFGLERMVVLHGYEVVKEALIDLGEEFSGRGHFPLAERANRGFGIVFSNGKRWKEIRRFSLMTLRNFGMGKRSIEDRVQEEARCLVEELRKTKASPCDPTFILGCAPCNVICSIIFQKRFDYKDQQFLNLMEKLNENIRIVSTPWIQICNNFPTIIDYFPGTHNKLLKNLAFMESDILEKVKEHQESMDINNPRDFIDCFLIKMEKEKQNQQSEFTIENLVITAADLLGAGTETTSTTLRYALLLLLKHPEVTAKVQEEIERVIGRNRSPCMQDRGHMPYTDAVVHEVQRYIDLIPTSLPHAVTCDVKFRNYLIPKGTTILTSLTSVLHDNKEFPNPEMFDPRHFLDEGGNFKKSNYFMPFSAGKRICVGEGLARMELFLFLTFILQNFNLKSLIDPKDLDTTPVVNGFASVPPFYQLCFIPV
C-C chemokine receptor type 5, sequence (P51681 whole entry): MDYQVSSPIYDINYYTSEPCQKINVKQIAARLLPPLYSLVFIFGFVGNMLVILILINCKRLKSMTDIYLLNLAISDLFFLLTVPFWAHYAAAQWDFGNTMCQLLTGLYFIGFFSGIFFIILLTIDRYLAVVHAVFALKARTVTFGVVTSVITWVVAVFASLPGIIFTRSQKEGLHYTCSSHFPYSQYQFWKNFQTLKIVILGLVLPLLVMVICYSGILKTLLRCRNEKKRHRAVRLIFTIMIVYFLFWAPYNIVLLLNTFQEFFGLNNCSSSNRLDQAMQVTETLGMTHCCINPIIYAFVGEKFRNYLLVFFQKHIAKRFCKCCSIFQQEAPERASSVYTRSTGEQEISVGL

## C1=C(CS/C(=N\C2CCCCC2)NC2CCCCC2)N2CCN=C2S1
[1]
  IC50: 32 nM
[2]
  fraction unbound: 0.29
[3]
  IC50: > 3 µM
[4]
  IC50: > 3 µM
[5]
  solubility: > 5000 µg/mL
[6]
  IC50: 40 nM
  IC90: 720 nM
[7]
  IC50: > 10 µM
[8]
  IC50: > 3 µM
[9]
  solubility: > 5000 µg/mL
[10]
  IC50: 86 nM
[11]
  IC50: 11 nM
[12]
  fraction unbound: 0.54
[13]
  microsomal CLint: 411 µL/min/mg
[14]
  IC50: 48 nM
[15]
  microsomal CLint: 51 µL/min/mg
[16]
  Activity: >80%
[17]
  concentration at 120 h: 1000 nM
[18]
  IC50: 3.86 µM
[19]
  IC50: > 10 µM
[20]
  Tmax: 30 min
[21]
  logP: 3.5
[22]
  IC50: > 3 µM
[23]
  logD: -0.2
[24]
  half-life: 432 min
[25]
  IC50: > 3 µM
[26]
  IC50: > 10 µM
[27]
  bioavailability: 14%
[28]
  pKa: 7.7
[29]
  IC50: 55 nM

## CN(/C(=N/C1CCCCC1)SCC1=CSC2=NCCN12)C1CCCCC1
[6]
  IC50: > 100000 nM
  IC90: > 100000 nM
[11]
  IC50: 931 nM
[14]
  IC50: 3380 nM

## C1=C(CS/C(=N\C2CCCC2)NC2CCCC2)N2CCN=C2S1
[11]
  IC50: 493 nM
[14]
  IC50: 3830 nM

## C1=C(CS/C(=N\C2CCCCCCC2)NC2CCCCCCC2)N2CCN=C2S1
[11]
  IC50: 5.3 nM
[14]
  IC50: 27 nM

## CC(C)/N=C(/NC(C)C)SCC1=CSC2=NCCN12
[14]
  IC50: > 10000 nM

## C1=C(CS/C(=N\C2CCCCC2)NC2CCCCCCC2)N2CCN=C2S1
[11]
  IC50: 8 nM
[14]
  IC50: 28 nM

## C1=C(CSC(=NC2CCCCC2)NC2CCCC2)N2CCN=C2S1
[6]
  IC50: 470 nM
  IC90: > 100000 nM
[11]
  IC50: 173 nM
[14]
  IC50: 372 nM

## C1=C(CS/C(=N\C2CCCCC2)Nc2ccccc2)N2CCN=C2S1
[11]
  IC50: 5270 nM
[14]
  IC50: > 10000 nM

## c1ccc(CS/C(=N\C2CCCCC2)NC2CCCCC2)cc1
[11]
  IC50: > 10000 nM
[14]
  IC50: > 10000 nM

## C/N=c1/scc(CS/C(=N\C2CCCCC2)NC2CCCCC2)n1C
[11]
  IC50: 9130 nM
[14]
  IC50: > 10000 nM

## CC1(C)CN2C(CS/C(=N\C3CCCCC3)NC3CCCCC3)=CSC2=N1
[2]
  fraction unbound: 0.2
[5]
  solubility: > 5000 µg/mL
[6]
  IC50: 7 nM
  IC90: 100 nM
[7]
  IC50: > 10 µM
[9]
  solubility: > 5000 µg/mL
[12]
  fraction unbound: 0.46
[13]
  microsomal CLint: 342 µL/min/mg
[15]
  microsomal CLint: 149 µL/min/mg
[18]
  IC50: > 10 µM
[19]
  IC50: > 10 µM
[20]
  Tmax: 30 min
[21]
  logP: 4.5
[23]
  logD: 1.2
[24]
  half-life: 456 min
[30]
  IC50: 400 nM
[26]
  IC50: 5.2 µM
[27]
  bioavailability: 32%
[28]
  pKa: 8
[29]
  IC50: 11 nM
